# According to ChEMBL document CHEMBL3414548, “Luotonin-A based quinazolinones cause apoptosis and senescence via HDAC inhibition and activation of tumor suppressor proteins in HeLa cells” (Eur J Med Chem, 2015):
# Activity calls are given as the source filed them. The rule behind the calls is not given here.
# Key:
# [1] = tested on: MCF7; experiment: Cytotoxicity against human MCF7 cells after 72 hrs by MTT assay; assay type: functional, cell-based; details: MCF7, 72 h
# Summary of the method: (§1)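 Cells were seeded at 1×10⁴ per well and preincubated 18 h at 37 °C, 5% CO₂. They were then exposed to 1–256 μM for 72 h with DMSO ≤0.25%. MTT was added for 2 h and formazan was solubilized in extraction buffer before reading OD at 570 nm. IC50 is mean ± SD of three independent experiments. HEK is the normal-cell line; cancer lines were grown in DMEM with 10% serum.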
# [2] = tested on: HeLa; experiment: Cytotoxicity against human HeLa cells after 72 hrs by MTT assay; assay type: functional, cell-based; summary of the method: as §1
# [3] = tested on: K562; experiment: Cytotoxicity against human K562 cells after 72 hrs by MTT assay; assay type: functional, cell-based; details: K562, 72 h; summary of the method: as §1
# [4] = Cytotoxicity against HEK cells after 72 hrs by MTT assay; assay type: cell-based; details: Homo sapiens, HEK293, 72 h; summary of the method: as §1
# [5] = tested on: HEK293; experiment: Selectivity index, ratio of IC50 for HEK cells to IC50 for human MCF7 cells; assay type: functional
# Summary of the method: (§2)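 Selectivity index is IC50 in normal HEK cells divided by IC50 in the cancer cell line.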
# [6] = tested on: HeLa; experiment: Selectivity index, ratio of IC50 for HEK cells to IC50 for human HeLa cells; assay type: functional; summary of the method: as §2
# [7] = tested on: HEK293; experiment: Selectivity index, ratio of IC50 for HEK cells to IC50 for human K562 cells; assay type: functional; summary of the method: as §2
# [8] = tested on: HeLa; experiment: Cell cycle arrest in human HeLa cells assessed as accumulation at G0/G1 phase at 4 uM after 48 hrs by propidium iodide staining-based flow cytometric analysis (reference value: 62%); assay type: functional
# [9] = tested on: HeLa; experiment: Cell cycle arrest in human HeLa cells assessed as accumulation at S phase at 4 uM after 48 hrs by propidium iodide staining-based flow cytometric analysis (reference value: 7%); assay type: functional
# [10] = tested on: HeLa; experiment: Cell cycle arrest in human HeLa cells assessed as accumulation at G2/M phase at 4 uM after 48 hrs by propidium iodide staining-based flow cytometric analysis (reference value: 31%); assay type: functional
# [11] = tested on: HeLa; experiment: Cell cycle arrest in human HeLa cells assessed as accumulation at G0 phase at 8 uM after 48 hrs by propidium iodide staining-based flow cytometric analysis (reference value: 3%); assay type: functional
# [12] = tested on: HeLa; experiment: Cell cycle arrest in human HeLa cells assessed as accumulation at G1 phase at 8 uM after 48 hrs by propidium iodide staining-based flow cytometric analysis (reference value: 68%); assay type: functional
# [13] = tested on: HeLa; experiment: Cell cycle arrest in human HeLa cells assessed as accumulation at S phase at 8 uM after 48 hrs by propidium iodide staining-based flow cytometric analysis (reference value: 10%); assay type: functional
# [14] = tested on: HeLa; experiment: Induction of senescence in human HeLa cells at 4 uM after 72 hrs by X-gal staining-based beta-galactosidase assay; assay type: functional, cell-based
# Summary of the method: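 HeLa cells in chamber slides were treated at 4 μM for 72 h. They were fixed in 3% paraformaldehyde and then in methanol at 4 °C. Staining used X-gal in sodium phosphate buffer with ferro/ferricyanide, 1 mM MgCl₂ and citric acid for 24 h. Senescent cells were scored by microscopy as enlarged, flattened and blue.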
# [15] = tested on: HeLa; experiment: Upregulation of p53 mRNA expression in human HeLa cells at 4 uM after 48 hrs by RT-PCR analysis; assay type: functional, cell-based
# Summary of the method: (§3)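 HeLa cells were treated at 4 μM for 48 h before RNA isolation. cDNA was amplified by RT-PCR with gene-specific primers, using GAPDH as loading control. Products were run on 1% agarose gel with ethidium bromide, and band intensity was quantified by densitometry.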
# [16] = tested on: HeLa; experiment: Upregulation of p21 mRNA expression in human HeLa cells at 4 uM after 48 hrs by RT-PCR analysis; assay type: functional, cell-based; summary of the method: as §3
# [17] = tested on: HeLa; experiment: Downregulation of EZH2 mRNA expression in human HeLa cells at 4 uM after 48 hrs by RT-PCR analysis; assay type: functional, cell-based; summary of the method: as §3
# [18] = tested on: HeLa; experiment: Downregulation of HDAC-1 mRNA expression in human HeLa cells at 4 uM after 48 hrs by RT-PCR analysis; assay type: functional, cell-based; summary of the method: as §3
# [19] = tested on: HeLa; experiment: Downregulation of HDAC-2 mRNA expression in human HeLa cells at 4 uM after 48 hrs by RT-PCR analysis; assay type: functional, cell-based; summary of the method: as §3
# [20] = tested on: HeLa; experiment: Downregulation of HDAC-5 mRNA expression in human HeLa cells at 4 uM after 48 hrs by RT-PCR analysis; assay type: functional, cell-based; summary of the method: as §3
# [21] = tested on: HeLa; experiment: Change in HDAC-6 mRNA expression in human HeLa cells at 4 uM after 48 hrs by RT-PCR analysis; assay type: functional, cell-based; summary of the method: as §3
# [22] = tested on: HeLa; experiment: Change in HDAC-7 mRNA expression in human HeLa cells at 4 uM after 48 hrs by RT-PCR analysis; assay type: functional, cell-based; summary of the method: as §3
# [23] = biological target: Histone deacetylase (HDAC1 and HDAC2) (Homo sapiens, UniProt Q13547+Q92769); experiment: Inhibition of HDAC1/2 in human HeLa cells using color de lys as substrate after 30 mins by colorimetric analysis; assay type: cell-based
# Summary of the method: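 HeLa cells were treated at 4 μM, with TSA as reference. Samples were then incubated 30 min with Color de Lys substrate and HDAC-1/2. Developer yields a yellow product, and absorbance was read at 405 nm.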
# [24] = tested on: HeLa; experiment: Induction of human p16 promoter activity transfected in human HeLa cells at 4 uM after 48 hrs by luciferase-based luminescence assay; assay type: cell-based
# Summary of the method: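 A 1.4 kb human p16 promoter in pGL3-basic luciferase vector was co-transfected into HeLa with a β-gal plasmid. Cells were then treated at 4 μM for 48 h. Lysate luciferase luminescence was normalized to β-galactosidase as internal control.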
# [25] = tested on: HeLa; experiment: Cell cycle arrest in human HeLa cells assessed as accumulation at G2/M phase at 4 uM after 48 hrs by propidium iodide staining-based flow cytometric analysis (reference value: 19%)
SMILES,IC50 [1],IC50 [2],IC50 [3],IC50 [4],Ratio IC50 [5],Ratio IC50 [6],Ratio IC50 [7],Activity [8],Activity [9],Activity [10],Activity [11],Activity [12],Activity [13],Activity [14],Activity [15],Activity [16],Activity [17],Activity [18],Activity [19],Activity [20],also measured
Cc1nc2ccccc2c(=O)n1-c1ccccc1Cn1cc(-c2ccccc2)nn1,8 µM,5.94 µM,20.2 µM,256 µM,32,43.09,12.69,76%,6%,18%,7%,72%,6%,Active,Active,Active,Active,Active,Active,Active,Activity [21]: inactive; Activity [22]: inactive; IC50 [23]: 2.96 µM; Activity [24]: Active; Activity [25]: 15%
O=c1c2ccccc2nc2n1Cc1cc3ccccc3nc1-2 [LUOTONIN A],9.28 µM,5.94 µM,28.8 µM,58 µM,6.25,9.76,2.01,75%,5%,20%,5%,72%,5%,Active,Active,Active,Active,Active,Active,Active,Activity [21]: inactive; Activity [22]: inactive; IC50 [23]: 6.4 µM; Activity [24]: Active; Activity [25]: 17%
